Data as given in ChEMBL document CHEMBL1134785, “Synthesis and biological evaluation of prostaglandin-F alkylphosphinic acid derivatives as bone anabolic agents for the treatment of osteoporosis” (J Med Chem, 2001).
pIC50: −log10 of the molar value.

What was measured:
Rattus norvegicus [1] = assay: Bone Volume /Tissue Volume (%)measured using micro Computed Tomography(CT) after a dose of 30 ug/kg in Vertebral Bone; type: functional; details: at 30 µg/kg
Rattus norvegicus [2] = assay: Bone Volume /Tissue Volume (%)measured using micro Computed Tomography(CT) after a dose of 300 ug/kg in Vertebral Bone; type: functional; details: at 300 µg/kg
Rattus norvegicus [3] = assay: Bone formation rate/bone volume (%/year)bone measured Histomorphometrically after a dose of 30 ug/kg in proximal tibial metaphysis; type: functional; details: at 30 µg/kg
Rattus norvegicus [4] = assay: Bone Volume /Tissue Volume (%)measured Histomorphometrically after a dose of 30 ug/kg in proximal tibial metaphysis; type: functional; details: at 30 µg/kg
Rattus norvegicus [5] = assay: Bone Volume /Tissue Volume (%)measured Histomorphometrically after a dose of 3000 ug/kg in proximal tibial metaphysis; type: functional; details: at 3000 µg/kg
Rattus norvegicus [6] = assay: Mineralizing surface/bone surface(%) measured Histomorphometrically after a dose of 30 ug/kg in proximal tibial metaphysis; type: functional
Method in brief: (§1)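 Ovariectomized six-month-old rats, 6-8 per group, were dosed subcutaneously once daily at 0.01–3.0 mg/kg for 60 days, starting 60 days after surgery. Vehicle was acetate-buffered saline, methylcellulose and polyoxyethylenesorbitan monooleate. Labels were xylenol orange 90 mg/kg pretreatment and calcein 10 mg/kg at 14 and 4 days before necropsy. Histomorphometry covered the proximal tibial metaphysis, 1–4 mm distal to the growth plate–metaphyseal junction. ANOVA/LSD versus vehicle.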

Rattus norvegicus [7] = assay: Mineralizing surface/bone surface(%) measured Histomorphometrically after a dose of 3000 ug/kg in proximal tibial metaphysis; type: functional; method in brief: as §1
Rattus norvegicus [8] = assay: Bone formation rate/tissue volume (%/year)bone Histomorphometrically after a dose of 1000 ug/kg in proximal tibial metaphysis; type: functional; details: at 1000 µg/kg
Rattus norvegicus [9] = assay: Bone formation rate/tissue volume (%/year)bone measured Histomorphometrically after a dose of 10 ug/kg in proximal tibial metaphysis; type: functional; details: at 10 µg/kg
Rattus norvegicus [10] = assay: Derived trabecular no […]measured using micro Computed Tomography(CT) after a dose of 30 ug/kg in Vertebral Bone; type: functional, Trabecula
Method in brief: (§2)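 Micro-CT of the fifth lumbar vertebra, measuring cancellous bone volume and architecture. Rats were 6 months old, OVX 60 days before treatment, then dosed daily for 60 days. Test-agent doses were 10–3000 µg/kg, given as a once-daily subcutaneous injection; 6 mg/kg/day was given to the positive-control group. Groups were compared with vehicle by ANOVA plus LSD test.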

Rattus norvegicus [11] = assay: Directly measured thickness(um) using micro Computed Tomography(CT) after a dose of 10 ug/kg in Vertebral Bone; type: functional; method in brief: as §2
Rattus norvegicus [12] = assay: Directly measured thickness(um) using micro Computed Tomography(CT) after a dose of 1000 ug/kg in Vertebral Bone; type: functional; method in brief: as §2
Rattus norvegicus [13] = assay: Mineral apposition rate ([…])bone measured Histomorphometrically after a dose of 300 ug/kg in tibial diaphysis; type: functional
Method in brief: (§3)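 Six-month-old rats, bilaterally ovariectomized, 6-8 per group, on natural chow. After 60 days they received once-daily subcutaneous dosing for 60 days at 0.01–3.0 mg/kg. Vehicle was acetate-buffered saline with methylcellulose and polyoxyethylenesorbitan monooleate. Labels were xylenol orange 90 mg/kg before treatment and calcein 10 mg/kg 14 and 4 days before sacrifice. Tibial histomorphometry was read under fluorescent light, with ANOVA/LSD versus vehicle.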

Rattus norvegicus [14] = assay: Marrow area (mm) measured Histomorphometrically after a dose of 10 ug/kg in tibial diaphysis; type: functional; method in brief: as §3
Rattus norvegicus [15] = assay: Periosteal mineralizing surface (%) measured Histomorphometrically after a dose of 10 ug/kg in tibial diaphysis; type: functional
Method in brief: (§4)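 Rats on natural chow (1.46% Ca) were bilaterally ovariectomized at 6 months and left untreated for 60 days. They then received once-daily subcutaneous doses for 60 days, with vehicle of acetate-buffered saline, methylcellulose and polysorbate. Xylenol orange (90 mg/kg) was given before treatment and calcein (10 mg/kg) 14 and 4 days before sacrifice. Tibiae were analysed by fluorescent histomorphometry, 6-8 rats/group, ANOVA/LSD vs vehicle.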

Rattus norvegicus [16] = assay: Trabecular no (mm)measured Histomorphometrically after a dose of 100 ug/kg in proximal tibial metaphysis; type: functional, Trabecula
Method in brief: (§5)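 Six-month-old rats were ovariectomized, and 60 days later daily subcutaneous dosing began for 60 days, with vehicle of acetate-buffered saline, methylcellulose and polysorbate. Xylenol orange (90 mg/kg) labelled bone pre-treatment and calcein (10 mg/kg) 14 and 4 days pre-sacrifice. Histomorphometry covered the proximal tibial metaphysis 1-4 mm distal to the growth plate-metaphyseal junction. Groups were 6-8 rats, compared by ANOVA/LSD vs vehicle.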

Rattus norvegicus [17] = assay: Periosteal mineral apposition rate ([…]) measured Histomorphometrically after a dose of 100 ug/kg in tibial diaphysis; type: functional; method in brief: as §3
Rattus norvegicus [18] = assay: Trabecular thickness […] measured Histomorphometrically after a dose of 3000 ug/kg in proximal tibial metaphysis; type: functional, Trabecula; method in brief: as §5
Rattus norvegicus [19] = assay: connectivity density (mm-3) using micro Computed Tomography(CT) after a does of 1000 ug/kg in Vertebral Bone; type: functional
Method in brief: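 Rats were ovariectomized at 6 months of age and, after 60 days, dosed subcutaneously once daily for 60 days, with vehicle of acetate-buffered saline, methylcellulose and polysorbate. At necropsy the fifth lumbar vertebra was scanned by micro-CT to obtain cancellous architecture. Groups were 6-8 rats; results were compared to vehicle by ANOVA with least significant difference test.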

Rattus norvegicus [20] = assay: Tissue area (mm) measured Histomorphometrically after a dose of 10 ug/kg in tibial diaphysis; type: functional; method in brief: as §4
Thromboxane A2 receptor = target: T1, Thromboxane A2 receptor (Homo sapiens, UniProt P21731); assay: In vitro binding at TP human prostaglandin receptor using [3H]SQ-29,548 as radioligand
T1 sequence (P21731 whole entry): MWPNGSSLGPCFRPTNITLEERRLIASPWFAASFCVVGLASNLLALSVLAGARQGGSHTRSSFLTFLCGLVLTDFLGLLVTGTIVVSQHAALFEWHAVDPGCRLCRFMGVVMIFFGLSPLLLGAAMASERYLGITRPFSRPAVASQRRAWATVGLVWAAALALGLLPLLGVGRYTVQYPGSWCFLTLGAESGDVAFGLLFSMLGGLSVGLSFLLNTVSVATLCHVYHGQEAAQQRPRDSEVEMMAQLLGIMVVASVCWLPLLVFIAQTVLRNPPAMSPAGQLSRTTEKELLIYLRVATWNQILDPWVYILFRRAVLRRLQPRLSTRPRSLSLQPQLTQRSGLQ
Method in brief: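 Receptors stably expressed in CHO cells, collected 4-5 days after seeding. Membranes made by lysis (Tris, EDTA, protease inhibitors) and 100000g pellet, then resuspended at 1 mg protein/mL in TME. Radioligands at 5 nM: [3H]PGE2 for EP2/EP3/EP4, [3H]Iloprost for IP, [3H]SQ-29548 for TP. Competition binding with filtration and counting.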

## CP(=O)(O)CCC/C=C\C[C@@H]1[C@@H](/C=C/[C@@H](O)COc2ccccc2)[C@H](O)C[C@@H]1O
Rattus norvegicus [1]
  Activity: 34.58%
Rattus norvegicus [2]
  Activity: 38.61%
Rattus norvegicus [3]
  Activity: 495.65%
Rattus norvegicus [4]
  Activity: 3.63%
Rattus norvegicus [5]
  Activity: 8.51%
Rattus norvegicus [6]
  Activity: 30.59%
Rattus norvegicus [7]
  Activity: 23.66%
Rattus norvegicus [8]
  Activity: 23.44%
Rattus norvegicus [9]
  Activity: 9.81%
Rattus norvegicus [10]
  Derived trabecular number: 4.44 mm-1
Rattus norvegicus [11]
  Directly measured thickness: 118 µm
Rattus norvegicus [12]
  Directly measured thickness: 128 µm
Rattus norvegicus [13]
  Mineral apposition rate: 0.53 µm/day
Rattus norvegicus [14]
  Marrow area: 0.93 mm²
Rattus norvegicus [15]
  Periosteal mineralizing surface: 25.86%
Rattus norvegicus [16]
  Trabecular no.: 1.28 1/mm
Rattus norvegicus [17]
  Periosteal mineral apposition rate: 0.38 µm day-1
Rattus norvegicus [18]
  Trabecular thickness: 55.8 µm
Rattus norvegicus [19]
  Connectivity density: 59.66 mm**-3
Rattus norvegicus [20]
  Tissue area: 5.09 mm
Thromboxane A2 receptor
  pIC50: < 5.00
